Measurements collected from several papers.
Lines come from different studies, so protocols differ.
Cell line: A549

Structure (SMILES)	effect on	method	time	setting	IC50
CN1CCN(C/C=N/NC(=O)Nc2cc3c(Nc4ccc(F)c(Cl)c4)ncnc3cc2O[C@H]2CCOC2)CC1	cell growth or viability	MTT	72 h		4.34 µM
COc1ccccc1OCCNCC(O)COc1cccc2[nH]c3ccccc3c12 (centres unmarked)	cell growth or viability	CCK-8	72 h		22.9 µM
COc1cc(/C=C/C(=O)C(=Cc2cccc(OC)c2OC)C(=O)/C=C/c2ccc(O)c(OC)c2)ccc1O	colony formation		9 days		~0.4 µM
Cc1ccc(C)n1-c1ccc(C(=O)NNC=O)cc1	cell growth or viability	MTT	72 h		219 µM
COc1cc2ncnc(Nc3ccc(F)c(Cl)c3)c2cc1NC(=O)N/N=C/c1cccn1CCCN1CCOCC1	cell growth or viability	MTT	72 h		1.86 µM
COc1c(C)cnc(COc2ccc(NC(=O)Nc3ccc(F)cc3)cc2)c1C	cell growth or viability	MTT	72 h		13.2 µM
CC1=C(O)C(=O)C=C2C1=CC=C1[C@@]2(C)CC[C@@]2(C)[C@@H]3C[C@](C)(C(=O)OCCCCCCCO)CC[C@]3(C)CC[C@]12C	cell growth or viability	MTT	48 h		> 100 µM
COC1=C2C[C@@H](C)C[C@H](OC)[C@H](O)[C@@H](C)/C=C(\C)[C@H](OC(N)=O)[C@@H](OC)/C=C\C=C(/C)C(=O)NC(=CC1=O)C2=O	cell growth or viability	SRB	72 h		0.3 µM
O=C(NC(=S)NCCCNC(=S)NC(=O)c1ccc2ccccc2c1)c1ccc2ccccc2c1	cell growth or viability		48 h		2.41 µM
CS(=O)(=O)c1ccc(-n2cc(C=N/N=c3\[nH]c(-c4ccc(Br)cc4)cs3)c(-c3ccc([N+](=O)[O-])cc3)n2)cc1	cell growth or viability	MTT	48 h		28.4 µM
CCOc1cc(OCC)cc(C(=O)O[C@@H]2CN3Cc4c(cc5c(c4OC)OCO5)[C@@]24C=C[C@H](OC)C[C@@H]34)c1	cell growth or viability	WST-1			> 10 µM
CN1CCN(CCCn2cccc2/C=N/NC(=O)Nc2cc3c(Nc4ccc(F)c(Cl)c4)ncnc3cc2O[C@H]2CCOC2)CC1	cell growth or viability	MTT	72 h		4.06 µM
COc1cc(CNC(=O)C[C@H](C)CCC=C(C)C)ccc1OCc1cn(-c2ccc(Cl)cc2)nn1	cell growth or viability	SRB	48 h		10.6 µM
CCCCNC(=O)NNC(=O)c1cccc(Nc2nccc(-c3ccncc3)n2)c1	cell growth or viability	MTT	24 h		30.6 µM
COc1cc2ncnc(Nc3ccc(F)c(Cl)c3)c2cc1NC(=O)N/N=C/c1cccn1CCN1CCOCC1	cell growth or viability	MTT	72 h		0.58 µM
COC(=O)/C=C1\S/C(=N\C(=O)c2ccc3ccccc3c2)N(C2CCCCC2)C1=O	cell growth or viability		48 h		13.4 µM
COc1ccccc1NCCCNCC(O)COc1cccc2[nH]c3ccccc3c12 (centres unmarked)	cell growth or viability	CCK-8	72 h		10.8 µM
COc1cc2ncnc(Nc3ccc(F)c(Cl)c3)c2cc1NC(=O)N/N=C/CN1CCN(C)CC1	cell growth or viability	MTT	72 h		6.6 µM
Cc1nc(Nc2ncc(C(=O)Nc3c(C)cccc3Cl)s2)cc(N2CCN(CCO)CC2)n1	cell growth or viability	MTT	48 h		11.8 µM
O=C(N/N=C1\C(=O)N(c2ccccc2)c2ccccc21)c1cc2ccccc2[nH]1	cell growth or viability				2.41 µM
CCCc1ccc(OCC(O)CNC/C=C/c2ccccc2OC)cc1 (centres unmarked)	cell growth or viability	CCK-8	72 h		31.6 µM

Structure (SMILES)	effect on	method	time	setting	IC50
CCC(=O)Nc1cc(Nc2nc(N3CCc4sccc4C3)c3cccnc3n2)c(OC)cc1N1CCSCC1	cell growth or viability	MTT			7.91 µM
C=CC1=C(C)c2cc3[nH]c(cc4nc(cc5[nH]c(cc1n2)c(C)c5CCC(=O)O)C(CCC(=O)O)=C4C)c(C)c3C=C	cell growth or viability		4 h	dark	> 100 µM
O=C(CN1C(=O)/C(=C/c2ccc(Cl)cc2)SC1=S)Nc1ccccc1	cell growth or viability	MTT			14.3 µM
Nc1ccc(Cl)c[n+]1[Pt-2]([Cl])([Cl])[n+]1cc(Cl)ccc1N	cell growth or viability	MTT	24 h		8.6 µM
C=C(Cl)C(=O)Nc1cc(Nc2nc(N3CCSCC3)c3sccc3n2)c(OC)cc1N(C)CCN(C)C	cell growth or viability	MTT			0.098 µM
COCCCOC(=O)[C@]1(C)CC[C@]2(C)CC[C@]3(C)C4=CC=C5C(=CC(=O)C(O)=C5C)[C@]4(C)CC[C@@]3(C)[C@@H]2C1	cell growth or viability	MTT	48 h		3.22 µM
Cc1cccc(-n2ncc(Br)c(Br)c2=O)c1	cell growth or viability	resazurin	96 h		1.62 µM
Oc1ncnc2cc(Nc3nc(-c4ccccc4)cs3)ccc12	cell growth or viability	MTT			24.7 µM
CCC(=O)Nc1cc(Nc2nc(Nc3cnn(C)c3)c3sccc3n2)c(OC)cc1N(C)CCN(C)C	cell growth or viability	MTT			7.06 µM
COc1ccc(NC(=O)Nc2ccc(OCc3nccc(OCC(F)(F)F)c3C)cc2)cc1	cell growth or viability	MTT	72 h		12.5 µM
C=CC(=O)Nc1cc(Nc2nc(N3CCc4sccc4C3)c3cccnc3n2)c(OC)cc1N1CCN(CC)CC1	cell growth or viability	MTT			1.42 µM
OCc1ccc2c(c1C#Cc1ccc(O)cc1)C(c1ccc(O)cc1)(c1ccc(O)cc1)c1cc(O)ccc1-2	cell growth or viability	MTT	48 h		> 50 µM
O=C(NC(=S)N1CCCCC1)c1ccc2ccccc2c1	cell growth or viability		48 h		5.95 µM
C=C(Cl)C(=O)Nc1cc(Nc2nc(N3CCCC3)c3sccc3n2)c(OC)cc1N(C)CCN(C)C	cell growth or viability	MTT			4.54 µM
COc1ccc(-c2nc(C(=O)Nc3nnc(-c4cc5ccccc5[nH]4)s3)cc3c2[nH]c2ccccc23)cc1	cell growth or viability	MTT	72 h		2.82 µM
COc1ccccc1/C=C/CNCC(O)COc1ccc2ncccc2c1 (centres unmarked)	cell growth or viability	CCK-8	72 h		44.3 µM
COc1ccc(NC(=O)Nc2ccc(OCc3nccc(OC)c3OC)cc2)cc1	cell growth or viability	MTT	72 h		16.7 µM
Nc1ccc(-c2csc(Nc3ccc4c(O)ncnc4c3)n2)cc1	cell growth or viability	MTT			29.6 µM
CC(C)=CCC[C@](C)(O)[C@H]1CC[C@]2(C)[C@@H]1[C@H](O)C[C@@H]1[C@@]3(C)CC[C@H](O[C@@H]4O[C@H](CO)[C@@H](O)[C@H](O)[C@H]4O[C@@H]4O[C@H](CO)[C@@H](O)[C@H](O)[C@H]4O)C(C)(C)[C@@H]3CC[C@]12C	cell growth or viability	MTT	72 h		> 100 µM
COCCCOc1ccnc(COc2ccc(NC(=O)Nc3cccc(C(F)(F)F)c3)cc2)c1C	cell growth or viability	MTT	72 h		4.38 µM
